Experimental data published in publication PMC2906805 (The open enzyme inhibition journal, 2009).

target: T1, PMPMEase (EPL, esterase from porcine liver) (Sus scrofa, UniProt Q29550); assay: HPLC product assay with UV detection, Michaelis-Menten fit; type: biochemical
T1 sequence (Q29550 19-566): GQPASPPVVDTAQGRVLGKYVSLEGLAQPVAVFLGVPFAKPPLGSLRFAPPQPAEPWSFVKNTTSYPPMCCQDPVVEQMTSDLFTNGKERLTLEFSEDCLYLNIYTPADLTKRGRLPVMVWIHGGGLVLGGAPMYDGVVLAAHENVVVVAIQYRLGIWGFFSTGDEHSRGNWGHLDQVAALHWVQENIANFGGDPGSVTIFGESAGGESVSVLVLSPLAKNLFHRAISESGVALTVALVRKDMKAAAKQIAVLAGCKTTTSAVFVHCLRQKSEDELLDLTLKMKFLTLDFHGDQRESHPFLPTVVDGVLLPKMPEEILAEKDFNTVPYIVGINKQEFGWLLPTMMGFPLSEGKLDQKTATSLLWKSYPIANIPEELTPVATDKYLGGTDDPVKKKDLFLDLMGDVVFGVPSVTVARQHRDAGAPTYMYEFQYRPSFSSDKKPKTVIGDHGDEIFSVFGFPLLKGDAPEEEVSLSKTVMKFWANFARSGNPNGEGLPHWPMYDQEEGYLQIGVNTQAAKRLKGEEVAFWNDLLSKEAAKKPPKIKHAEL
Summary of the method: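 Commercial porcine liver esterase (0.1 to 5 µg per assay, depending on substrate) was incubated with varying concentrations of S-alkylated cysteinyl ester substrates in 100 mM Tris-HCl, pH 7.4, with 5% DMSO at 37°C. Reactions were stopped, and acid products were quantified by reversed-phase HPLC at 260 nm (p-nitrobenzoyl substrates) or 214 nm (others). Base-hydrolysed substrate standards supplied the calibration. Km came from a Michaelis-Menten fit.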

Structure (SMILES)	Km
COC(=O)[C@@H](CSC/C=C(\C)CC/C=C(\C)CCC=C(C)C)NC(C)=O [L-69, (S)-methyl 3-((2E,6E)-3,7,11-trimethyldodeca-2,6,10-trienylthio)-2-acetamidopropanoate]	21 ± 4.2 µM
COC(=O)[C@@H](CSC/C=C(\C)CC/C=C(\C)CCC=C(C)C)NC(=O)c1ccc([N+](=O)[O-])cc1 [L-70, (S)-methyl 3-((2E,6E)-3,7,11-trimethyldodeca-2,6,10-trienylthio)-2-(4-nitrobenzamido)propanoate]	11 ± 0.9 µM
COC(=O)[C@H](CSC/C=C(\C)CCC=C(C)C)NC(=O)c1ccc([N+](=O)[O-])cc1 [L-72, (R)-methyl 3-((E)-3,7-dimethylocta-2,6-dienylthio)-2-(4-nitrobenzamido)propanoate]	87 ± 12 µM
CCSC[C@H](NC(=O)c1ccc([N+](=O)[O-])cc1)C(=O)OC [L-74, (R)-methyl 2-(4-nitrobenzamido)-3-(ethylthio)propanoate]	505 ± 63 µM
CC(C)=CCC/C(C)=C/CC/C(C)=C/CSC[C@H](NC(=O)c1ccc([N+](=O)[O-])cc1)C(=O)OC(C)C [L-75, (R)-isopropyl 3-((2E,6E)-3,7,11-trimethyldodeca-2,6,10-trienylthio)-2-(4-nitrobenzamido)propanoate]	5.9 ± 0.7 µM
CCOC(=O)[C@H](CSC/C=C(\C)CC/C=C(\C)CCC=C(C)C)NC(=O)c1ccc([N+](=O)[O-])cc1 [L-76, (R)-ethyl 3-((2E,6E)-3,7,11-trimethyldodeca-2,6,10-trienylthio)-2-(4-nitrobenzamido)propanoate]	11 ± 0.9 µM
COC(=O)[C@H](CSCC=C(C)C)NC(=O)c1ccc([N+](=O)[O-])cc1 [L-77, (R)-methyl 3-(3-methylbut-2-enylthio)-2-(4-nitrobenzamido) propanoate]	294 ± 25 µM
COC(=O)[C@H](CSC/C=C(\C)CC/C=C(\C)CC/C=C(\C)CCC=C(C)C)NC(=O)c1ccc([N+](=O)[O-])cc1 [L-80, (R)-methyl 3-((2E,6E,10E)-3,7,11,15-tetramethylhexadeca-2,6,10,14-tetraenylthio)-2-(4-nitrobenzamido) propanoate]	15 ± 2.7 µM
COC(=O)[C@H](CSCCC(C)C)NC(=O)c1ccc([N+](=O)[O-])cc1 [L-81, (R)-methyl 2-(4-nitrobenzamido)-3-(isopentylthio)propanoate]	960 ± 180 µM
COC(=O)[C@H](CSCC[C@@H](C)CCC=C(C)C)NC(=O)c1ccc([N+](=O)[O-])cc1 [L-83, (R)-methyl 3-((S)-3,7-dimethyloct-6-enylthio)-2-(4-nitrobenzamido)propanoate]	56 ± 9.6 µM
COC(=O)[C@H](CSCC[C@H](C)CCC=C(C)C)NC(=O)c1ccc([N+](=O)[O-])cc1 [L-86, (R)-methyl 3-((R)-3,7-dimethyloct-6-enylthio)-2-(4-nitrobenzamido)propanoate]	53 ± 7 µM
COC(=O)[C@H](CSCc1ccccc1)NC(=O)c1ccc([N+](=O)[O-])cc1 [L-93, (R)-methyl 2-(4-nitrobenzamido)-3-(benzylthio)propanoate]	40.5 ± 3.7 µM
COC(=O)CNC(=O)c1ccc([N+](=O)[O-])cc1 [L-102, methyl 2-(4-nitrobenzamido)acetate]	400 ± 115 µM
COC(=O)[C@H](C)NC(=O)c1ccc([N+](=O)[O-])cc1 [L-111, (S)-methyl 2-(4-nitrobenzamido)propanoate]	300 ± 38 µM
COC(=O)[C@H](CSC/C=C(\C)CC/C=C(\C)CCC=C(C)C)NC(=O)CNC(=O)c1ccc([N+](=O)[O-])cc1 [RD-18, N-(4-Nitrobenzoylglycyl)-S-(trans, trans-farnesyl)cysteine methyl ester]	8.4 ± 0.89 µM
COC(=O)[C@H](CSC/C=C(\C)CC/C=C(\C)CCC=C(C)C)NC(=O)c1ccc([N+](=O)[O-])cc1 [RD-PNB, (R)-methyl 3-((2E,6E)-3,7,11-trimethyldodeca-2,6,10-trienylthio)-2-(4-nitrobenzamido)propanoate]	29 ± 2.2 µM
